TDP2 inh: human TDP2 enzyme inhibitors, primary screen, biochemical, epi absorbance, recombinant enzyme; Tyrosyl-DNA phosphodiesterase 2 (Homo sapiens), O95551; T5PNP hydrolysis, p-nitrophenol absorbance 415 nm; inhibition, % at 12.8 µM; 0.34% of 370,000 active; AID 720702, 2013;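 active = inhibition above the mean of all tested compounds plus 3 SD, set per campaign, cut at about 25% in these data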
Target sequence (O95551 whole entry, looked up): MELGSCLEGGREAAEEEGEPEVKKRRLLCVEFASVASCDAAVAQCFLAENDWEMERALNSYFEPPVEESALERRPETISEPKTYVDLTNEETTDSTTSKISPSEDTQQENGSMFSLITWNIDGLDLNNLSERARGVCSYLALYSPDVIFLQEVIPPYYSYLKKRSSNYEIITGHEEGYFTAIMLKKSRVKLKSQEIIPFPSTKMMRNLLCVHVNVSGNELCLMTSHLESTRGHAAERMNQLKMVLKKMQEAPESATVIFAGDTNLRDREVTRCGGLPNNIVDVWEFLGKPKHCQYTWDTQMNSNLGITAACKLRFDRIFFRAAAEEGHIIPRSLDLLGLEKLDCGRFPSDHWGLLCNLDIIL
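System – recombinant human TDP2 · Amount – 120 nM TDP2 per well · Buffer or medium – Mg2+-containing Tris-HCl buffer, pH 7.5 · Reagent – T5PNP substrate, 5 mM · Dosing – 12.8 µM single point, 1% DMSO · Incubation – 2 h at 37 °C · Measured by – epi absorbance · Read-out basis – percent inhibition · Benchmarks – high control without enzyme, low control DMSO plus TDP2 · Repeats – singlicate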
MBD2 DNA inh: inhibitors of MBD2 binding to methylated DNA, primary screen, biochemical, TR-FRET, DNA-binding domain, human. inhibition, % at 4.4 µM. 0.31% of 370,000 active. MBD2 binding to methylated oligonucleotide. Methyl-CpG-binding domain protein 2 (Homo sapiens), Q9UBB5; in the data active = inhibition above about 13%
UHRF1 MBD2 ctr: UHRF1 methylated DNA binding inhibitors, primary screen, counter-screen for MBD2 inhibitor project, biochemical, TR-FRET, human UHRF1, single concentration. UHRF1 binding to methylated oligo. inhibition, % at 4.4 µM. 0.75% of 370,000 active. AID 687016, 2013; in the data active = inhibition above about 21%;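 also: UHRF1 SRA domain binding a hemimethylated CpG hairpin DNA probe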
Tn6 DDE FP: inhibitors of Tn6 peptide binding to fibrin DD(E), primary screen, biochemical, fluorescence polarization, human fibrin, Tn6 probe; 0.21% of 370,000 active; Fibrin DD(E) TRITC-Tn6 fluorescence polarization displacement; Fibrinogen beta chain (Homo sapiens), P02675; inhibition, % at 8.3 µM;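 active = inhibition above a per-campaign cutoff: mean of compounds within control limits plus 3 SD, cut at about 15% in these data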
LEDGF integ inh: blockers of LEDGF/p75-dependent integrase strand transfer – biochemical, TR-FRET, high throughput, primary screen | TR-FRET IN-LEDGF/p75 DNA integration, Eu/Cy5 | inhibition, % at 3.7 µM | HIV-1 integrase (with human LEDGF/p75) | 0.64% of 370,000 active;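 active = inhibition above the screen-wide mean plus 3 SD, cut at about 13% in these data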;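 also: signal is the Cy5 over europium emission ratio at 671 and 618 nm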
DDE Tn7 FP inh: inhibitors of Tn7 peptide binding to fibrin DD(E), primary screen, biochemical, fluorescence polarization, human fibrin, Tn7 probe. FP displacement of FITC-Tn7 peptide from fibrin DD(E); 0% = median of compound wells per plate. 0.13% of 370,000 active. inhibition, % at 8.3 µM. Fibrinogen beta chain (Homo sapiens), P02675;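 active = inhibition above the mean of compounds falling within the control limits plus 3 SD of them, cut at about 14% in these data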
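Test system: human clot-derived fibrin DD(E) complex / Quantity: 2 µM final DD(E) protein / Incubation: 10 min plus 3 h, room temperature / Measured by: fluorescence polarization / Benchmarks: high control of 10 µM Aha-Tn7 peptide / Replicates: singlicate testing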
TDP2 inh conf: human TDP2 enzyme inhibitors, retest, confirmation, biochemical, epi absorbance, recombinant enzyme; shares compounds with TDP2 inh; absorbance read-out; inhibition, % at 12.8 µM; 22% of 1,100 active; AID 743263, 2014; in the data active = inhibition above about 25%
Each line names hits and unclear results; the compound was inactive in the other large screens (follow-up assays come after a bar, where shown). Shown are actives, neighbours in structure and some others; about 1.9% of the full set was active somewhere.

O=C(Nc1ccccc1)/C(=C/c1ccc([N+](=O)[O-])cc1)NC(=O)c1ccco1	TDP2 inh 25 | TDP2 inh conf inactive
Cc1ccc(NC2=C/C(=N/S(=O)(=O)c3cccs3)c3ccccc3C2=O)cc1	TDP2 inh 36 | TDP2 inh conf 41
Cc1cc(NC(=O)CSc2nccn2C)n(-c2ccccc2)n1	TDP2 inh 25.9 | TDP2 inh conf inactive
O=C(COC(=O)CCc1nc2ccccc2c(=O)[nH]1)Nc1c(Cl)cccc1C(F)(F)F	TDP2 inh 57.4 | TDP2 inh conf inactive
COCCOC(=O)C1=C(C)NC2(O)c3ccccc3C(=O)C12O (centres undefined)	TDP2 inh 46.0 | TDP2 inh conf inactive
O=C(C(=O)N1CCC(CNS(=O)(=O)c2ccc(OC(F)(F)F)cc2)CC1)c1cc2ccccc2o1	none
CC(=O)NC(Cc1ccc(F)cc1)C(=O)NC1CCN(C(=O)Nc2ccc(F)cc2)CC1 (centres undefined)	TDP2 inh 25.2 | TDP2 inh conf inactive
O=C(Cn1cncn1)N/N=C/c1ccc(Cl)cc1	none
CC1=NN(c2ccc(Cl)c(C(=O)O)c2)C(=O)C1	TDP2 inh 44 | TDP2 inh conf inactive
CN(C(=O)CSc1ncnc2c(-c3cccs3)nsc12)C1CCCCC1	none
C[C@H]1CNCCN1c1ccc(N2CCS(=O)(=O)CC2)c(C#N)c1	none
CCOc1cc(/C=C\c2nc(O)c([N+](=O)[O-])c(=O)[nH]2)ccc1OC(C)C	TDP2 inh 24.8 | TDP2 inh conf inactive
Cc1ccc(-n2nc3c(c2NC(=O)C2CC2)CS(=O)(=O)C3)cc1	TDP2 inh 27 | TDP2 inh conf inactive
COc1ccc(C2CC(=O)C(c3ccc4ccccc4c3)=CN2Cc2ccccc2)cc1 (centres undefined)	none
CC(=O)Nc1ccc(/C=C2\CCc3ccccc3C2=O)cc1	TDP2 inh 26 | TDP2 inh conf inactive
O=C(NCc1ccccc1)[C@@H]1CCCN1C(=O)[C@H]1CCCN1C(=O)c1ccc(Cl)c(Cl)c1	none
COc1ccc(CN(C2CCCC2)S(=O)(=O)c2cc(Br)ccc2Br)c(OC)c1	none
COc1ccc(-n2c(NC(=O)c3ccco3)c(C#N)c3nc4ccccc4nc32)cc1	TDP2 inh 60 | TDP2 inh conf 67
Cc1ccc(-c2cc(-c3ccccc3)c3c(N)c(S(C)(=O)=O)sc3n2)cc1	none
Cc1ccc(C)c(NC(=O)c2cnccn2)c1	TDP2 inh 29 | TDP2 inh conf inactive
COc1cccc(N(C)C(=O)[C@@H](C2CC2)[C@@H](O)c2ccc3ccccc3c2)c1	none
CCc1cc[n+](C2=C([O-])c3ccccc3C(=O)/C2=N\S(=O)(=O)c2cccs2)cc1	TDP2 inh 41.0 | TDP2 inh conf 40.1
Cc1cc(Cl)c(OCCOCCN2CCN(C)CC2)c(Br)c1	TDP2 inh 34.2 | TDP2 inh conf inactive
NS(=O)(=O)c1ccc(CCNCC(=O)NCc2ccccc2Cl)cc1	TDP2 inh 26.7 | TDP2 inh conf inactive
Cc1cc2oc(C(=O)NCCc3ccc(S(N)(=O)=O)cc3)c(C)c2cc1C	TDP2 inh 30 | TDP2 inh conf inactive
CCOC(=O)C1CCCN(C(=O)c2cc3c(=O)n(C)c4ccccc4c3n2C)C1 (centres undefined)	TDP2 inh 40.5 | TDP2 inh conf inactive
Cc1ccc(CNC(=O)CN(Cc2cccs2)C(=O)C2(C)CC(=O)N=C3C=CC=CN32)cc1 (centres undefined)	none
CCOc1ccc(N2C(=O)c3cccnc3C2=O)cc1	none
CCOc1ccc2nc(/N=C/c3c(C)[nH]n(-c4ccccc4)c3=O)sc2c1	TDP2 inh 35 | TDP2 inh conf inactive
O=C(Nc1ccccc1C(F)(F)F)OC1CCC12CCC(c1ccccc1)CC2 (centres undefined)	none
Cc1cccc(C)c1NC(=O)[C@@H]1CC(=O)O[C@@H]1c1ccccc1	none
O=C(CNS(=O)(=O)c1ccccc1)N1CCN(c2ccccn2)CC1	none
Cc1ccc(CN2CCC(N3CC(C)OC(C)C3)CC2)cc1 (centres undefined)	TDP2 inh 24.7 | TDP2 inh conf inactive
CCn1ccnc1CNC(=O)c1ccc(OC2CCN(C(=O)COC)CC2)cc1	TDP2 inh 26.8 | TDP2 inh conf inactive
CCS(=O)(=O)c1nc(S(=O)(=O)c2ccc(C)cc2)c(N2CCN(CCO)CC2)s1	TDP2 inh 25.3 | TDP2 inh conf inactive
COCCCNC(=O)C[C@H]1C(=O)N(Cc2ccc(OC)cc2)C2=CCCCC[C@@]21C(=O)OC	none
COC(=O)[C@]1(C)N[C@H](CN(C)C(=O)Nc2ccc(F)cc2)[C@@H]2C(=O)N(C)C(=O)[C@@H]21	none
C=CCn1c(=S)[nH]c2sccc2c1=O	TDP2 inh 60.5 | TDP2 inh conf inactive
CCN(CC)CCNC(=O)c1c(O)c2cc(OC)c(OC)cc2[nH]c1=O	TDP2 inh 24.6 | TDP2 inh conf inactive
CC(C)CN1C(=O)C[C@@]2(C(=O)N(C)c3ccc(NC(=O)C(F)(F)F)cc32)C1c1ccccc1 (some centres undefined)	none
CN(CCC#N)C(=O)COC(=O)C1c2ccccc2Oc2ccccc21	none
Cc1ccc(Cn2cc(CN(C(C)(C)C)S(=O)(=O)c3ccccc3Br)nn2)cc1	none
CN(C)/C=N/NC(=O)c1ccccc1	none
Cn1ccc2c(N3c4ccccc4CCc4ccccc43)cc3c(c21)C1CCC3O1 (centres undefined)	TDP2 inh 28 | TDP2 inh conf inactive
NC(=O)C1CCN(C2=C(Cl)C(=O)c3ccccc3C2=O)CC1	TDP2 inh 50 | TDP2 inh conf 76
COC(=O)C1=C(C)N(Cc2ccccc2C(F)(F)F)C(=NCc2ccc3c(c2)OCO3)NC1c1cccc(C(F)(F)F)c1 (centres undefined)	none
CCOc1cc(OCC)cc(C(=O)N2CCC[C@@H]2C(=O)N2CCC[C@H]2C(=O)NCc2ccccc2)c1	none
Cc1nn(-c2ccccc2)c(C)c1C=NNC(=O)CSc1nc2ccccc2n1C	none
CCCCn1c(NC(=O)c2ccccc2Cl)c(C#N)c2nc3ccccc3nc21	TDP2 inh 38 | TDP2 inh conf 72
